These results are taken from ChEMBL document CHEMBL3352472, “Discovery of 4-aryl-7-hydroxyindoline-based P2Y1 antagonists as novel antiplatelet agents” (J Med Chem, 2014).

Each structure is given as a SMILES string. Active and inactive are the calls of the source. The calls are words filed in the database; no cut-off is given here.

The nature of data set [1]: Metabolic stability in human liver microsomes assessed as compound remaining at 0.5 uM after 10 mins. The data set is classed as ADME. Conditions: read-out: Stability. The procedure, abridged:
(§1)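 Compound at 0.5 μM incubated 10 min with 1 mg/mL human, rat or mouse liver microsomes; percentage of parent remaining reported.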

Data set [2] deals with T1, P2Y purinoceptor 1 (Homo sapiens, UniProt P47900). Put plainly: Antagonist activity at P2Y1 receptor in washed human platelets assessed as 1 uM 2-methylthio-ADP-induced calcium flux by FLIPR assay. The data set is classed as functional.
A short description of data set [3]: Metabolic stability in mouse liver microsomes assessed as compound remaining at 0.5 uM after 10 mins. The data set is classed as ADME. Conditions: read-out: Stability. The procedure, abridged:
as §1

Data set [4] in a line: Metabolic stability in rat liver microsomes assessed as compound remaining at 0.5 uM after 10 mins. The data set is classed as ADME. Conditions: read-out: Stability. Summed up:
as §1

Data set [5] has as its target T1, P2Y purinoceptor 1. Put plainly: Antagonist activity at P2Y1 receptor in platelet-enriched human plasma assessed as 10 uM ADP-induced platelet aggregation at 40 uM preincubated for 1 min followed by ADP induction measured at 5 mins by aggregometric analysis. The data set is classed as cell-free.
Data set [6] has as its system Oryctolagus cuniculus. Put plainly: Antithrombotic activity in rabbit model of electrically-induced carotid artery thrombosis assessed as reduction in thrombus formation dosed 30 mins before electrical stimulation. The data set is classed as functional, organism-based.
For data set [7], the system named is Oryctolagus cuniculus. Put plainly: Induction of bleeding time in rabbit model of electrically-induced carotid artery thrombosis at 80% antithrombotic dose administered 30 mins before electrical stimulation (reference value: 1 +/- 0.05). The data set is classed as organism-based. Conditions: in vivo, 0.5 h.
Data set [8] can be described thus: Oral bioavailability in rat at 0.5 mg/kg by cassette dosing method. The data set is classed as ADME, organism-based. Conditions: in vivo.
Data set [9] can be described thus: Clearance in rat at 0.5 mg/kg by cassette dosing method. The data set is classed as ADME, organism-based. The arrangement: dose 0.5 mg/kg. As to conditions: in vivo.
A short description of data set [10]: Volume of distribution at steady state in rat at 0.5 mg/kg by cassette dosing method. Further details: dose 0.5 mg/kg. The data set is classed as ADME, organism-based. Conditions: in vivo, read-out: Vdss.

T1 sequence (P47900 whole entry): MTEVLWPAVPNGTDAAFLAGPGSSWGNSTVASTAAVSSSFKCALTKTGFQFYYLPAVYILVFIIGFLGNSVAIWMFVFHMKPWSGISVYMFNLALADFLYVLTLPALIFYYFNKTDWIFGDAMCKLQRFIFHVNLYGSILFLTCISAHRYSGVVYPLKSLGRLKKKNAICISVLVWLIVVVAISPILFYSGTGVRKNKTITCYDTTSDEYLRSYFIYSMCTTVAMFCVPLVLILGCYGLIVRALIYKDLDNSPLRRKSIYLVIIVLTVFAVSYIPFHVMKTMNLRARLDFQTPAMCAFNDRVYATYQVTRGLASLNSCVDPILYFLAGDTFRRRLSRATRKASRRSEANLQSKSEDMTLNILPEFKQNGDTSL

Regarding `CC1(C)CN(c2ccccc2NC(=O)Nc2ccc(OC(F)(F)F)cc2)c2c(O)cc(F)c(-c3ccc(F)cc3)c21`, the remaining at 10 min, 0.5 µM in data set [1] was 73%; in data set [3], 77%; in data set [4], 84%. The IC50 at P2Y purinoceptor 1 [2] came out at 0.23 nM.
Turning to `CC1(C)CN(c2ccccc2NC(=O)Nc2ccc(OC(F)(F)F)cc2)c2c(O)cc(F)c(-c3cc(F)nc(F)c3)c21`, the remaining at 10 min, 0.5 µM in data set [1] turned out to be 75%; in data set [3] it was 75%; in data set [4], 80%. Also, the 50% inhibitory concentration (IC50) at P2Y purinoceptor 1 [2] was found to be 0.47 nM.
For `CC1(C)CN(c2ccccc2NC(=O)Nc2ccc(OC(F)(F)F)cc2)c2c(O)ccc(-c3ccc(Cl)cc3)c21`, the remaining at 10 min, 0.5 µM was 84% in [1], 78% in data set [3] and 83% in [4]. Besides, the half-maximal inhibitory concentration (IC50) at P2Y purinoceptor 1 [2] was found to be 0.13 nM.
As for `CC1(C)CN(c2ccccc2NC(=O)Nc2ccc(OC(F)(F)F)cc2)c2c(O)ccc(-c3ccc(F)cc3F)c21`, the values for the remaining at 10 min, 0.5 µM in [1], in data set [3] and in [4] were 81%, 79% and 72%, respectively. For the same compound, at P2Y purinoceptor 1 [2], the half-inhibitory concentration (IC50) was found to be 0.52 nM.
Turning to `CC1(CO)CN(c2ccccc2NC(=O)Nc2nc3ccc(Cl)nc3s2)c2c(O)ccc(Cl)c21` (centres undefined), the inhibition at P2Y purinoceptor 1 [5] came out at 72%.
`Cc1nc(NC(=O)Nc2ccccc2N2CC(C)(C)c3c(-c4ccc(F)cc4)ccc(O)c32)cs1`: the remaining at 10 min, 0.5 µM in data set [1] stood at 95%; in data set [3] it was 52%; in data set [4], 55%. Besides, the IC50 on P2Y purinoceptor 1 [2] turned out to be 0.08 nM.
As to `CC1(C(=O)O)CN(c2ccccc2NC(=O)Nc2nc3ccc(Cl)nc3s2)c2c(O)ccc(Cl)c21` (centres undefined), the inhibition at P2Y purinoceptor 1 [5] is 90%.
With `CC1(C)CN(c2ccccc2NC(=O)Nc2ccc(OC(F)(F)F)cc2)c2c(O)ccc(-c3cccc(F)c3)c21`, the remaining at 10 min, 0.5 µM in data set [1] is 67%; in data set [3] it was 56%; in data set [4], 59%. Moreover, the IC50 on P2Y purinoceptor 1 [2] worked out at 0.15 nM.
As to `COC(=O)[C@H](c1ccccc1Cl)N1CCc2sccc2C1` [CLOPIDOGREL], the inhibition result in the data set on Oryctolagus cuniculus [6] was “Active”. Moreover, in the data set on Oryctolagus cuniculus [7], the “fold change (FC)” value turned out to be 6.
Consider `CC1(C)CN(c2ccccc2NC(=O)Nc2ccc(OC(F)(F)F)cc2)c2c(O)ccc(Cl)c21`, for which the results for the remaining at 10 min, 0.5 µM in data set [1], in data set [3] and in data set [4] were 66%, 58% and 57%, respectively. In addition, the IC50 at P2Y purinoceptor 1 [2] was determined as 0.39 nM.
Regarding `CC1(C)CN(c2ccccc2NC(=O)Nc2ccc(OC(F)(F)F)cc2)c2c(O)c(F)cc(-c3ccc(F)cc3)c21`, the figures for the remaining at 10 min, 0.5 µM in data set [1], in [3] and in data set [4] were 80%, 66% and 71%, respectively. The IC50 at P2Y purinoceptor 1 [2] is 0.45 nM.
For the compound `CC(C)(C)CN1CCC2(CC1)CN(c1ccccc1NC(=O)Nc1ccc(OC(F)(F)F)cc1)c1c(O)cc(F)c(-c3ccc(Cl)cc3)c12`, the remaining at 10 min, 0.5 µM in data set [1] is 78%; in [3], 74%; in [4], 72%. Moreover, the IC50 on P2Y purinoceptor 1 [2] was determined as 0.16 nM. Besides, the bioavailability in data set [8] turned out to be 15%. In addition, in data set [9], the clearance was found to be 3.7 mL/min/kg. In [10], the Vd was found to be 1.3 L/kg.
Take `CC(C)CN1CCCC1c1ccc(NC(=O)Nc2ccccc2N2CC(C)(C)c3c(-c4ccc(F)cc4)ccc(O)c32)cc1` (centres undefined): the remaining at 10 min, 0.5 µM in data set [1] came out at 58%; in [3], 53%; in data set [4] it was 39%. For the same compound, the concentration for half-maximal inhibition (IC50) at P2Y purinoceptor 1 [2] amounted to 0.02 nM. This compound came in with a bioavailability in data set [8] of 4%. The compound also had a clearance in data set [9] of 34 mL/min/kg. Also, the Vd in data set [10] amounted to 9.8 L/kg.
For `CC(C)(C)CN1CCCC1c1ccc(NC(=O)Nc2ccccc2N2CC(C)(C)c3c(-c4ccc(F)cc4)ccc(O)c32)cc1` (centres undefined), the remaining at 10 min, 0.5 µM in data set [1] came out at 45%; in [3], 52%; in data set [4], 34%. In addition, the IC50 on P2Y purinoceptor 1 [2] came to 0.04 nM.
Regarding `CC1(C)CN(c2ccccc2NC(=O)Nc2nc3ccc(Cl)nc3s2)c2c(O)ccc(Cl)c21`, the IC50 at P2Y purinoceptor 1 [2] stood at 0.14 nM.
Regarding `CCOC(=O)C1(C)CN(c2ccccc2NC(=O)Nc2nc3ccc(Cl)nc3s2)c2c(O)ccc(Cl)c21` (centres undefined), the remaining at 10 min, 0.5 µM in data set [1] was found to be 47%; in data set [3], 54%; in data set [4] it was 14%. Also, the IC50 at P2Y purinoceptor 1 [2] came out at 0.05 nM.
Turning to `CC1(C)CN(c2ccccc2NC(=O)Nc2ccc(OC(F)(F)F)cc2)c2c(O)cc(F)c(-c3ccc(C(F)(F)F)nc3)c21`, the values for the remaining at 10 min, 0.5 µM in data set [1], in data set [3] and in data set [4] were 68%, 73% and 69%, respectively. Also, the IC50 at P2Y purinoceptor 1 [2] is 0.51 nM.
Regarding `CC1(C)CN(c2ccccc2NC(=O)Nc2ccc(OC(F)(F)F)cc2)c2c(O)ccc(-c3ccc(F)c(F)c3)c21`, the results for the remaining at 10 min, 0.5 µM in data set [1], in data set [3] and in data set [4] were 90%, 66% and 81%, respectively. Further, on P2Y purinoceptor 1 [2], the IC50 turned out to be 1.8 nM.
Consider `CC1(C)CN(c2ccccc2NC(=O)Nc2ccc(OC(F)(F)F)cc2)c2c(O)c(F)cc(-c3ccc(Cl)cc3)c21`, for which the remaining at 10 min, 0.5 µM stood at 88% in data set [1], 80% in data set [3] and 100% in [4].
For the compound `CC1(C)CN(c2ccccc2NC(=O)Nc2ccc(OC(F)(F)F)cc2)c2c(O)cc(F)c(-c3ncc(F)cn3)c21`, the results for the remaining at 10 min, 0.5 µM in data set [1], in data set [3] and in [4] were 41%, 42% and 61%, respectively. Moreover, the IC50 on P2Y purinoceptor 1 [2] was found to be 0.3 nM.
Regarding `CC1(CC(F)(F)F)CN(c2ccccc2NC(=O)Nc2ccc(OC(F)(F)F)cc2)c2c(O)ccc(Cl)c21` (centres undefined), the remaining at 10 min, 0.5 µM in data set [1] was 79%; in [3], 66%; in data set [4] it was 58%. The half-maximal inhibitory concentration (IC50) at P2Y purinoceptor 1 [2] is 1.96 nM.
For `CC1(C)CN(c2ccccc2NC(=O)Nc2ccc(OC(F)(F)F)cc2)c2c(O)cc(F)c(-c3ccc(Cl)s3)c21`, the remaining at 10 min, 0.5 µM amounted to 92% in data set [1], 88% in data set [3] and 79% in [4]. On P2Y purinoceptor 1 [2], the IC50 turned out to be 2.3 nM.
For the compound `CC1(C)CN(c2ccccc2NC(=O)Nc2ccc(OC(F)(F)F)cc2)c2c(O)ccc(-c3ccccc3F)c21`, the remaining at 10 min, 0.5 µM in data set [1] was 62%; in data set [3], 48%; in [4] it was 54%. Further, the IC50 on P2Y purinoceptor 1 [2] came out at 0.37 nM.
For `CC1(C)CN(c2ccccc2NC(=O)Nc2ccc(OC(F)(F)F)cc2)c2c(O)ccc(-c3ccccc3)c21`, in that order: 76%, 48%, 67% and 0.37 nM.
For `CC1(C)CN(c2ccccc2NC(=O)Nc2ccc(OC(F)(F)F)cc2)c2c(O)cc(F)c(-c3ccc(C(F)(F)F)cn3)c21`, the remaining at 10 min, 0.5 µM in data set [1] stood at 100%; in [3] it was 65%; in data set [4], 97%. For the same compound, the IC50 at P2Y purinoceptor 1 [2] came out at 0.57 nM.
On to `CCOC(=O)C1(C)CN(c2ccccc2NC(=O)Nc2ccc(OC(F)(F)F)cc2)c2c(O)ccc(Cl)c21` (centres undefined), for which the IC50 at P2Y purinoceptor 1 [2] turned out to be 0.09 nM.
Consider `CC1(C)CN(c2ccccc2NC(=O)Nc2ccc(OC(F)(F)F)cc2)c2c(O)ccc(-c3cc(F)cc(F)c3)c21`, for which the remaining at 10 min, 0.5 µM in data set [1] stood at 63%; in data set [3], 64%; in data set [4], 59%. Further, the half-maximal inhibitory concentration (IC50) on P2Y purinoceptor 1 [2] stood at 0.57 nM.
As for `CC1(C)CN(c2ccccc2NC(=O)Nc2ccc(OC(F)(F)F)cc2)c2c(O)ccc(-c3ccc(F)cc3)c21`, the remaining at 10 min, 0.5 µM turned out to be 87% in data set [1], 83% in data set [3] and 89% in data set [4]. At P2Y purinoceptor 1 [2], the half-maximal inhibitory concentration (IC50) stood at 0.33 nM.
For `CC1(C)CN(c2ccccc2NC(=O)Nc2csc(Cl)n2)c2c(O)ccc(-c3ccc(F)cc3)c21`, in that order: 80%, 75%, 0% and 0.03 nM.
On to `CC1(C)CN(c2ccccc2NC(=O)Nc2nc3ccc(Cl)nc3s2)c2c(O)ccc(-c3ccc(F)cc3)c21`, for which the remaining at 10 min, 0.5 µM in data set [1] turned out to be 75%; in [3] it was 65%; in data set [4] it was 74%. Moreover, the IC50 at P2Y purinoceptor 1 [2] stood at 0.13 nM.
With `CC(C)(C)CN1CCC2(CC1)CN(c1ccccc1NC(=O)Nc1ccc(OC(F)(F)F)cc1)c1c(O)cc(F)c(-c3ccc(F)cc3)c12`, the remaining at 10 min, 0.5 µM in data set [1] was 81%; in data set [3], 67%; in data set [4], 80%. The IC50 at P2Y purinoceptor 1 [2] was found to be 0.09 nM. The bioavailability in data set [8] turned out to be 17%. For the same compound, the clearance in data set [9] came to 4.2 mL/min/kg. Moreover, the Vd in data set [10] came to 1 L/kg.
For `CNC(=O)C1(C)CN(c2ccccc2NC(=O)Nc2nc3ccc(F)cc3s2)c2c(O)ccc(Cl)c21` (centres undefined), the remaining at 10 min, 0.5 µM in data set [1] was found to be 16%; in [3] it was 16%; in data set [4] it was 5%. The inhibition at P2Y purinoceptor 1 [5] was 46%.
As for `CC1(C)CN(c2ccccc2NC(=O)Nc2ccc(OC(F)(F)F)cc2)c2c(O)cc(F)c(-c3cnc(Cl)cn3)c21`, the figures for the remaining at 10 min, 0.5 µM in data set [1], in [3] and in data set [4] were 77%, 67% and 83%, respectively.
Consider `CC1(C)CN(c2ccccc2NC(=O)Nc2ccc(OC(F)(F)F)cc2)c2c(O)ccc(-c3ccc(C(F)(F)F)cc3)c21`, for which the figures for the remaining at 10 min, 0.5 µM in data set [1], in data set [3] and in data set [4] were 96%, 89% and 94%, respectively. Moreover, at P2Y purinoceptor 1 [2], the 50% inhibitory concentration (IC50) was 1.51 nM.
